Results taken from paper PMC4971285 (International Journal for Parasitology: Drugs and Drug …, 2016).
Where two headings read alike, the source gives them in different places.

Assays:
[1] = Cytotoxicity on Vero cells; assay type: cell-based; conditions: African green monkey
Outline: (§1)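 Vero cells kept in RPMI 1640 with 10% FBS at 37 °C, 5% CO2, seeded 1.5 × 10^4/well and cultured 24 h. Treated 72 h at 100 to 3.7 μM, with or without 30 μM heme in medium. Resazurin (0.005%) added for 4 h at 37 °C, fluorescence read at 530/600 nm. CC50 fitted from dose-response versus untreated control. Triplicates.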

[2] = Cytotoxicity on primary cardiomyocytes; assay type: cell-based, mice; conditions: mouse, primary embryonic cardiomyocytes
Outline: (§2)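 Heart muscle cells were enzymatically isolated from mouse embryo myocardia and grown in DMEM with 2.5 mM CaCl2, 2% chick embryo extract, 7% FBS and 1 mM L-glutamine. Seeded 7 × 10^4/well, cultured 24 h, then treated 72 h at 100 to 3.7 μM, with or without 30 μM heme. Resazurin 0.005% for 4 h, fluorescence at 530/600 nm. CC50 fitted against untreated control. Triplicates.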

T. cruzi Y amastigotes = test: Intracellular amastigotes in infected cardiomyocytes; assay type: cell-based; conditions: Trypanosoma cruzi, Cardiomyocyte, 72 h, read-out: Percentage of amastigote growth inhibition, 72 h of treatment with 10 μM of compounds
[3] = tested on: T. cruzi Y epimastigote forms; test: Epimastigote growth inhibition; assay type: cell-based; conditions: Trypanosoma cruzi, 72 h, read-out: IC50 (Concentration that inhibits the growth of 50% of T. cruzi Y epimastigote forms within 72 h), 72 h, in the presence of 150 μM of heme, Probit
Outline: (§3)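 Log-phase Y-strain epimastigotes (5 × 10^5/mL) treated 72 h at 28 °C in BHI with folic acid, 150 μM hemin and 10% FBS, at 50, 25 and 12.5 μM. Final DMSO ≤1%. Counted in a Neubauer chamber, with motility and morphology as viability criteria. IC50 derived by probit. Selectivity index taken as cardiomyocyte CC50 divided by epimastigote IC50.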

[4] = Epimastigote growth inhibition; assay type: cell-based; conditions: Trypanosoma cruzi
Outline: as §3

[5] = tested on: T. cruzi Y trypomastigotes; test: Trypomastigote viability; assay type: cell-based, Trypanosoma cruzi; conditions: 30 μM compound, 24 h, with vs without 30 μM hemin
Outline: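 Culture-derived Y-strain trypomastigotes were collected from infected Vero supernatants at 4 dpi. Parasites (2 × 10^6/100 μl) incubated 24 h at 37 °C in RPMI 1640 with 30 μM test compound, with or without 30 μM hemin. […] Viability read by resazurin (0.005%) fluorescence at 530/600 nm. Percentage death calculated against the matching untreated or hemin-only control.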

Vero cells = test: Cytotoxicity on Vero cells; assay type: cell-based
Outline: as §1

Cardiomyocytes = test: Cytotoxicity on primary cardiomyocytes; assay type: cell-based, mice; conditions: read-out: CC50 Vero/CM, cardiomyocytes, 72 h, resazurin
Outline: as §2

Structure (SMILES) | CC50 at 72 h [1] [µM] | CC50 at 72 h [2] [µM] | inhibition of growth at 10 µM (T. cruzi Y amastigotes) [%] | IC50 [3] [µM] | selectivity ratio at 72 h [4] | increase in activity (death of trypomastigote forms) by combination with hemin [5] | CC50 (Vero cells; read-out: CC50 Vero/CM, medium without heme, 72 h, resazurin) [µM] | CC50 (Vero cells; read-out: CC50 Vero/CM, with 30 μM of heme, 72 h, resazurin) [µM] | CC50 (Cardiomyocytes; medium without heme) [µM] | CC50 (Cardiomyocytes; with 30 μM of heme) [µM]
N#Cc1cnc2ccc(Cl)cc2c1Nc1cccc(F)c1 [Compound 1b, 6-chloro-4-(3’-fluorophenylamino)quinoline-3-carbonitrile] | 69 ± 22 | 67 ± 11.6 | 53.2 ± 10 | 16.6 ± 0.2 | 4 |  |  |  |  | 
N#Cc1cnc2ccc(Cl)cc2c1Nc1cccc(Br)c1 [Compound 1f, 4-(3’-bromophenylamino)-6-chloroquinoline-3-carbonitrile] | 71 ± 26 | > 100 | 60.4 ± 9 | 21.2 ± 14.2 | > 4.7 |  |  |  |  | 
N#Cc1cnc2ccc(Cl)cc2c1Nc1cccc(Cl)c1 [Compound 1e, 6-chloro-4-(3’-chlorophenylamino)quinoline-3-carbonitrile] | 89 ± 18 | 65.2 ± 18.5 | 55.4 ± 7 | 15.4 ± 0.7 | 4.2 |  |  |  |  | 
N#Cc1cnc2ccc(Cl)cc2c1Nc1ccccc1 [Compound 1a, 6-chloro-4-(phenylamino)quinoline-3-carbonitrile] | > 100 | > 100 | 45.5 ± 9 | 17.6 ± 6.1 | > 5.68 | ~1.6 fold |  |  |  | 
O=C(Cn1ccnc1[N+](=O)[O-])NCc1ccccc1 [Bz, benznidazole, reference compound] | > 100 | > 100 | 99.8 ± 0.4 | 5.6 ± 0.05 | > 17.9 | about 1.3 fold | > 100 | > 100 | > 100 | > 100
N#Cc1cnc2ccc(Cl)cc2c1Nc1ccccc1Cl [Compound 1d, 6-chloro-4-(2’-chlorophenylamino)quinoline-3-carbonitrile] | 64 ± 12.5 | 47.7 ± 13 | 57.6 ± 8 | 40 ± 13.7 | 1.19 |  |  |  |  | 
N#Cc1cnc2ccc(Cl)cc2c1Nc1ccc(F)cc1 [Compound 1c, 6-chloro-4-(4’-fluorophenylamino)quinoline-3-carbonitrile] | > 100 | > 100 | 52.5 ± 6 | 8.8 ± 1.3 | > 11.4 |  |  |  |  | 
